TRPC4 PAM: positive allosteric modulators of TRPC4, primary screen, cell-based, mouse TRPC4beta, HEK293 mu-opioid, Fluo-4 calcium; AID 2227, 2009; DAMGO EC20, Fluo-4 Ca2+ flux; active compounds read high; Short transient receptor potential channel 4 (Mus musculus), Q9QUQ5; B-score at 10 µM; hit rate 0.42% among 310,000;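 active = B-score of calcium response area above 5 SD of library B-scores, with initial fluorescence ratio within 5 SD of library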;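 note: B-score of integrated fluorescence ratio over time as area under calcium response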
TRPC6 inh: mouse TRPC6 channel inhibitors, primary screen, cell-based, HEK293, membrane potential dye; AID 2553, 2010; ACh-evoked depolarization; active compounds read low; B-score at 10 µM; hit rate 1.1% among 310,000; Short transient receptor potential channel 6 (Mus musculus), Q61143;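 active = B-score under library mean minus 3 SD, initial fluorescence not abnormally high, positive integrated signal ratio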;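 note: B-score derived from integrated fluorescence ratio over the kinetic read; more negative B-score means stronger inhibition of depolarization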
TRPC4 inh: inhibitors of mouse TRPC4 channel, primary screen, Fluo4 calcium, HEK293 TRPC4beta/mu-opioid cells; Short transient receptor potential channel 4 (Mus musculus), Q9QUQ5; DAMGO-evoked Fluo4 calcium flux; active compounds read low; B-score at 10 µM; hit rate 0.39% among 300,000; AID 2247, 2010;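 active = B-score over 3 SD under the library average, no early fluorescence shift, positive overall ratio signal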
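material = TRPC4beta/mu-opioid receptor HEK293 cell line | probe or stimulus = sequential submaximal and maximal DAMGO stimulation | compound dosing = one concentration per compound | measured by = Fluo4 Ca2+ flux fluorescence | evaluation = integrated fluorescence ratio relative to baseline, converted to per-well B score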
Kir21 block: inhibitors of mouse Kir2.1 inward-rectifier potassium channel; HEK293-Kir2.1, FluxOR thallium flux fluorescence; active compounds read low; B-score at 10 µM; hit rate 0.85% among 310,000; AID 1672, 2009;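 active = fluorescence ratio B-score at or below minus 3 SD of library scores, with starting-brightness B-score within 2 SD, cut at about -4.2 in these data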;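 note: channel flux triggered by added potassium and thallium sulfate stimulus; B-score of peak minus minimum fluorescence over baseline after thallium stimulus; more negative B-score means stronger Kir2.1 block with less thallium influx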
Target sequence (P35561 whole entry, looked up): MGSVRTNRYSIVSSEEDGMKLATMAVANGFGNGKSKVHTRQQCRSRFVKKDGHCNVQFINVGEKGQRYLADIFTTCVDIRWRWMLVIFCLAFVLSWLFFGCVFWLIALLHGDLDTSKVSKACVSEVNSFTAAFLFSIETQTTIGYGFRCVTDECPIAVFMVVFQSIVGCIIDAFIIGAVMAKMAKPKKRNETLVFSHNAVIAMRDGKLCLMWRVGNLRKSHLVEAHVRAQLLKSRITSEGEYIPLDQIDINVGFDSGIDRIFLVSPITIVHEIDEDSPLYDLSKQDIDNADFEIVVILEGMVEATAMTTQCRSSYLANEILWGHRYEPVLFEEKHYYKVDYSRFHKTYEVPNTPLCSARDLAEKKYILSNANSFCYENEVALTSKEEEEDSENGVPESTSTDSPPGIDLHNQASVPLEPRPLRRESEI
TRPC4 act: activators of mouse TRPC4 channel, primary screen, Fluo4 calcium, HEK293 TRPC4beta/mu-opioid cells; B-score at 10 µM; hit rate 0.49% among 310,000; Fluo4 calcium fluorescence; active compounds read high; Short transient receptor potential channel 4 (Mus musculus), Q9QUQ5; AID 2237, 2010;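 active = B-score above 5 SD of library B-scores, and initial fluorescence ratio not above library mean plus 5 SD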;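 note: positive B-score marks a calcium rise read as TRPC4 activation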
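Assay system: HEK293 stable line with TRPC4beta plus mu-opioid receptor; schedule: 45 min room-temperature Fluo4 loading, 110 s read; technique: kinetic Fluo4 calcium fluorescence; evaluation: integrated baseline-normalised fluorescence ratio, converted to per-well B score; controls: buffer (low) and maximal DAMGO (high)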
TRPC6 act: mouse TRPC6 channel activators, primary screen, cell-based, HEK293, membrane potential dye; Short transient receptor potential channel 6 (Mus musculus), Q61143; AID 2550, 2010; B-score at 10 µM; HEK293-TRPC6 membrane potential dye fluorescence; active compounds read high; hit rate 0.13% among 310,000;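 active = B-score of the integrated fluorescence ratio above library mean plus 3 SD, and starting fluorescence ratio within library mean plus 5 SD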;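 note: higher score means more depolarization so channel activation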
HEK293 TRPC6 ctr: parental HEK293 membrane potential modulation, confirmation, counter-screen for TRPC6 modulator project, cell-based; shares compounds with TRPC6 inh; membrane potential dye fluorescence; membrane potential signal change, % at 10 µM; hit rate 51% among 2,400; AID 488924, 2010;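 active = membrane potential signal moves up or down beyond 5 SD from buffer-only wells, on both duplicate plates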
HEK293 MPD ctr 2: second counter-screen for TRPC6 modulators: effect in parental HEK293 cells; shares compounds with TRPC6 inh; membrane potential dye fluorescence; after compound, maximal acetylcholine stimulation; inhibition, % at 10 µM; hit rate 14% among 2,400; AID 488926;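 active = membrane potential signal drops by more than 5 SD from the mean control signal, in both duplicate plates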;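 note: plate controls were acetylcholine ECmax control wells for no effect and buffer only wells for full effect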
TRPC4/MOR mod: TRPC4 modulation by TRPC6 hit compounds, confirmation, selectivity assay for TRPC6 modulator project, cell-based, HEK293 TRPC4/mu-opioid, membrane potential dye, mouse. shares compounds with TRPC6 inh. membrane potential fluorescence. percent change from control (negative = decrease, positive = increase), % at 10 µM. hit rate 69% among 2,400;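 active = membrane potential signal moved up or down beyond 5 SD of buffer control wells, in both duplicate plates, actives on both sides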;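 note: plate controls were assay buffer wells for no effect and DAMGO maximal-effect wells for full effect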
TRPC4 ctr inh 2: second selectivity test of TRPC6 modulators against mouse TRPC4; inhibition, % at 10 µM; shares compounds with TRPC6 inh; AID 488928; HEK293 TRPC4/mu-opioid, membrane potential dye fluorescence; stimulated with maximal-effect DAMGO; hit rate 55% among 2,400;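 active = drop in membrane potential signal beyond 5 SD of the control wells in both duplicate plates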;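 note: TRPC4 counter screen for TRPC6 hits run under conditions tuned for TRPC6 not TRPC4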
TRPC6 inh conf: mouse TRPC6 channel inhibitors, confirmation, HEK293 cells, membrane potential dye, duplicate; shares compounds with TRPC6 inh; AID 488960, 2010; hit rate 43% among 3,300; ACh-evoked depolarization; inhibition, % at 10 µM;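 active = fluorescence ratio falls more than 5 SD below the full-stimulation control mean, in both duplicate runs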;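 note: integrated fluorescence ratio of peak minus minimum over baseline after agonist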
TRPC6 act conf: mouse TRPC6 channel activators, confirmation, HEK293 cells, membrane potential dye, duplicate. shares compounds with TRPC6 inh. HEK293-TRPC6 membrane potential dye fluorescence, FDSS. activation, % at 10 µM. hit rate 11% among 2,800;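 active = ratio signal rise beyond 5 SD above unstimulated control wells' mean, seen in both duplicate runs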;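 note: plate controls were buffer EC0 wells for no effect and acetylcholine ECmax response for full effect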
Numbers without * were called inactive; i = inactive; nt = not tested or not shown. An excerpt weighted towards active compounds, which were near 2.9% of everything screened.

SMILES	TRPC4 PAM	TRPC6 inh	TRPC4 inh	Kir21 block	TRPC4 act	TRPC6 act	HEK293 TRPC6 ctr	HEK293 MPD ctr 2	TRPC4/MOR mod	TRPC4 ctr inh 2	TRPC6 inh conf	TRPC6 act conf
Cc1c(Cl)cccc1NC(=O)CNCc1ccccc1F	i	-5.26*	i	-0.01	i	i	i	i	18.0%*	i	i	nt
O=C(NC1CCCC1)C(c1ccncc1)N(CCCN1CCOCC1)C(=O)c1ccc(-c2ccccc2)[nH]1 (centres undefined)	i	-5.13*	i	0.04	i	i	i	i	i	36.0%*	i	i
CN(C)CCN(Cc1ccco1)C(=O)c1cc2c(Cl)nc3ccccc3c2s1	i	-5.17*	i	-0.05	i	i	i	i	i	i	i	i
Cc1ccc(OCCOC(=O)c2sc(=S)n(C)c2C)cc1	i	i	i	-0.03	i	i	nt	nt	nt	nt	nt	nt
CC(C)C(C)NC(=O)COC(=O)C1CCN(S(=O)(=O)c2ccc3c(c2)OCCO3)CC1 (centres undefined)	i	-6.38*	i	-0.9	i	i	i	i	7.0%*	i	i	i
Cc1nn(-c2ccccc2)c(C)c1C(=O)NCc1cccs1	i	i	i	0.9	i	i	nt	nt	nt	nt	nt	nt
COC(=O)C1=NN(C(=O)c2ccc(C)cc2)C(O)(c2ccc(Cl)cc2)C1 (centres undefined)	i	-6.6*	i	-0.43	102*	34*	421.0%*	i	82.0%*	i	77.0%*	298.5%*
COc1cccc(Nc2ccc(C(=O)O)cc2[N+](=O)[O-])c1	i	i	i	-2.54	i	i	nt	nt	nt	nt	nt	nt

Screens: PubChem BioAssay, Johns Hopkins Ion Channel Center
